Assay results published in ChEMBL document CHEMBL3526002, “Tissue distribution and identification of radioactivity components at elimination phase after oral administration of [¹⁴C]CS-1036, an α-amylase inhibitor, to rats” (Drug Metab Dispos, 2013).

Tests used:
Set-up in all cases: dose 5 mg/kg, dosed compound name [14C]CS-1036, route oral
Settings in all cases: in vivo
[1] = Drug uptake in albino F344/DuCrlCrlj rat skeletal muscle assessed as ng equivalent of CS-1036 at 5 mg/kg, po after 72 hrs by liquid scintillation counting; type: ADME, organism-based, Muscle tissue
[2] = Drug uptake in albino F344/DuCrlCrlj rat eyeball at 5 mg/kg, po after 168 hrs by liquid scintillation counting; type: ADME, organism-based
[3] = Drug uptake in albino F344/DuCrlCrlj rat skeletal muscle at 5 mg/kg, po after 336 hrs by liquid scintillation counting; type: ADME, organism-based, Muscle tissue
Large intestine = experiment: Drug uptake in albino F344/DuCrlCrlj rat large intestine at 5 mg/kg, po after 4 hrs by liquid scintillation counting; type: ADME, organism-based
[4] = Drug uptake in albino F344/DuCrlCrlj rat thyroid gland at 5 mg/kg, po after 168 hrs by liquid scintillation counting; type: ADME, organism-based
Stomach [5] = experiment: Drug uptake in albino F344/DuCrlCrlj rat stomach at 5 mg/kg, po after 4 hrs by liquid scintillation counting; type: ADME, organism-based
Adrenal gland = experiment: Drug uptake in albino F344/DuCrlCrlj rat adrenal gland assessed as ng equivalent of CS-1036 at 5 mg/kg, po after 24 hrs by liquid scintillation counting; type: ADME, organism-based
Blood [6] = experiment: Drug uptake in albino F344/DuCrlCrlj rat blood assessed as ng equivalent of CS-1036 at 5 mg/kg, po after 4 hrs by liquid scintillation counting; type: ADME, organism-based
Method in brief: (§1)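 Male F344/DuCrlCrlj rats (159–167 g; n = 3 per time point) received a single oral dose of [14C]CS-1036 at 5 mg/kg. Blood was taken from the abdominal aorta at 1, 4, 8, 24, 72, 168 and 336 h. Radioactivity was counted by LSC with external-standard efficiency correction. Results were converted to ng equivalent of CS-1036/ml using specific activity and sample volume, and reported as mean + S.D.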

[7] = Drug uptake in albino F344/DuCrlCrlj rat epididymis assessed as ng equivalent of CS-1036 at 5 mg/kg, po after 8 hrs by liquid scintillation counting; type: ADME, organism-based
Liver [8] = experiment: Drug uptake in albino F344/DuCrlCrlj rat liver at 5 mg/kg, po after 1 hr by liquid scintillation counting; type: ADME, organism-based
Harderian gland [9] = experiment: Drug uptake in albino F344/DuCrlCrlj rat harderian gland at 5 mg/kg, po after 336 hrs by liquid scintillation counting; type: ADME, organism-based
Spleen = experiment: Drug uptake in albino F344/DuCrlCrlj rat spleen assessed as ng equivalent of CS-1036 at 5 mg/kg, po after 72 hrs by liquid scintillation counting; type: ADME, organism-based
[10] = Drug uptake in albino F344/DuCrlCrlj rat skeletal muscle assessed as ng equivalent of CS-1036 at 5 mg/kg, po after 336 hrs by liquid scintillation counting; type: ADME, organism-based, Muscle tissue
Cerebrum [11] = experiment: Drug uptake in albino F344/DuCrlCrlj rat cerebrum at 5 mg/kg, po after 4 hrs by liquid scintillation counting; type: ADME, organism-based
Method in brief: (§2)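 Single oral [14C]CS-1036 at 5 mg/kg was given to male rats (159–167 g; n = 3). Cerebrum was collected after aortic bleeding at 1, 4, 8, 24, 72, 168 or 336 h, weighed, and homogenized in 2 volumes of saline. A 0.5 ml aliquot was solubilized in Soluene-350 and counted by LSC with external-standard correction. Results are in ng equivalent/g tissue from specific activity and sample weight.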

Lung = experiment: Drug uptake in albino F344/DuCrlCrlj rat lung assessed as ng equivalent of CS-1036 at 5 mg/kg, po after 1 hr by liquid scintillation counting; type: ADME, organism-based
Small intestine = experiment: Drug uptake in albino F344/DuCrlCrlj rat small intestine at 5 mg/kg, po after 72 hrs by liquid scintillation counting; type: ADME, organism-based
[12] = Drug uptake in albino F344/DuCrlCrlj rat eyeball assessed as ng equivalent of CS-1036 at 5 mg/kg, po after 72 hrs by liquid scintillation counting; type: ADME, organism-based
[13] = Drug uptake in albino F344/DuCrlCrlj rat skeletal muscle at 5 mg/kg, po after 24 hrs by liquid scintillation counting; type: ADME, organism-based, Muscle tissue
Harderian gland [14] = experiment: Drug uptake in albino F344/DuCrlCrlj rat harderian gland assessed as ng equivalent of CS-1036 at 5 mg/kg, po after 8 hrs by liquid scintillation counting; type: ADME, organism-based
Stomach [15] = experiment: Drug uptake in albino F344/DuCrlCrlj rat stomach assessed as ng equivalent of CS-1036 at 5 mg/kg, po after 8 hrs by liquid scintillation counting; type: ADME, organism-based
Cerebrum [16] = experiment: Drug uptake in albino F344/DuCrlCrlj rat cerebrum at 5 mg/kg, po after 72 hrs by liquid scintillation counting; type: ADME, organism-based; method in brief: as §2
[17] = Drug uptake in albino F344/DuCrlCrlj rat pituitary gland assessed as ng equivalent of CS-1036 at 5 mg/kg, po after 24 hrs by liquid scintillation counting; type: ADME, organism-based
Pancreas [18] = experiment: Drug uptake in albino F344/DuCrlCrlj rat pancreas at 5 mg/kg, po after 4 hrs by liquid scintillation counting; type: ADME, organism-based
Harderian gland [19] = experiment: Drug uptake in albino F344/DuCrlCrlj rat harderian gland at 5 mg/kg, po after 8 hrs by liquid scintillation counting; type: ADME, organism-based
Zone of skin [20] = experiment: Drug uptake in albino F344/DuCrlCrlj rat skin assessed as ng equivalent of CS-1036 at 5 mg/kg, po after 24 hrs by liquid scintillation counting; type: ADME, organism-based
Blood [21] = experiment: Drug uptake in albino F344/DuCrlCrlj rat blood assessed as ng equivalent of CS-1036 at 5 mg/kg, po after 72 hrs by liquid scintillation counting; type: ADME, organism-based; method in brief: as §1
Heart = experiment: Drug uptake in albino F344/DuCrlCrlj rat heart assessed as ng equivalent of CS-1036 at 5 mg/kg, po after 24 hrs by liquid scintillation counting; type: ADME, organism-based
[22] = Drug uptake in albino F344/DuCrlCrlj rat epididymis at 5 mg/kg, po after 168 hrs by liquid scintillation counting; type: ADME, organism-based
Liver [23] = experiment: Drug uptake in albino F344/DuCrlCrlj rat liver at 5 mg/kg, po after 336 hrs by liquid scintillation counting; type: ADME, organism-based
Pancreas [24] = experiment: Drug uptake in albino F344/DuCrlCrlj rat pancreas assessed as ng equivalent of CS-1036 at 5 mg/kg, po after 72 hrs by liquid scintillation counting; type: ADME, organism-based
Zone of skin [25] = experiment: Drug uptake in albino F344/DuCrlCrlj rat skin assessed as ng equivalent of CS-1036 at 5 mg/kg, po after 168 hrs by liquid scintillation counting; type: ADME, organism-based
[26] = Drug uptake in albino F344/DuCrlCrlj rat epididymis at 5 mg/kg, po after 24 hrs by liquid scintillation counting; type: ADME, organism-based
Thymus = experiment: Drug uptake in albino F344/DuCrlCrlj rat thymus at 5 mg/kg, po after 24 hrs by liquid scintillation counting; type: ADME, organism-based
Kidney = experiment: Drug uptake in albino F344/DuCrlCrlj rat kidney assessed as ng equivalent of CS-1036 at 5 mg/kg, po after 4 hrs by liquid scintillation counting; type: ADME, organism-based
[27] = Drug uptake in albino F344/DuCrlCrlj rat brown fat assessed as ng equivalent of CS-1036 at 5 mg/kg, po after 4 hrs by liquid scintillation counting; type: ADME, organism-based, Brown adipose tissue

C[C@H]1O[C@@H](O[C@H]2[C@H](O)[C@@H](O)[C@@H](O[14C@H]3[14C@H](O)[14CH2]N[14C@@H]3[14CH2]O)O[C@@H]2CO)[C@H](O)[C@@H](O)[C@@H]1O
Radiolabel recovery [1]: 9.2 ngequiv/g | Radiolabel recovery [2]: 4.54 ngequiv/g | Radiolabel recovery [3]: 7.04 ngequiv/g | Radiolabel recovery (Large intestine): 5930 ngequiv/g | Radiolabel recovery [4]: 33.7 ngequiv/g | Radiolabel recovery (Stomach [5]): 129 ngequiv/g | Radiolabel recovery (Adrenal gland): 20.2 ngequiv/g | Radiolabel recovery (Blood [6]): 16.3 ngequiv/ml | Radiolabel recovery [7]: 37.8 ngequiv/g | Radiolabel recovery (Liver [8]): 346 ngequiv/g | Radiolabel recovery (Harderian gland [9]): 5.08 ngequiv/g | Radiolabel recovery (Spleen): 19.5 ngequiv/g | Radiolabel recovery [10]: 3.46 ngequiv/g | Radiolabel recovery (Cerebrum [11]): 12.2 ngequiv/g | Radiolabel recovery (Lung): 3 ngequiv/g | Radiolabel recovery (Small intestine): 41.3 ngequiv/g | Radiolabel recovery [12]: 1.72 ngequiv/g | Radiolabel recovery [13]: 34.4 ngequiv/g | Radiolabel recovery (Harderian gland [14]): 24.5 ngequiv/g | Radiolabel recovery (Stomach [15]): 59 ngequiv/g | Radiolabel recovery (Cerebrum [16]): 8.91 ngequiv/g | Radiolabel recovery [17]: 33.1 ngequiv/g | Radiolabel recovery (Pancreas [18]): 249 ngequiv/g | Radiolabel recovery (Harderian gland [19]): 55.9 ngequiv/g | Radiolabel recovery (Zone of skin [20]): 8.2 ngequiv/g | Radiolabel recovery (Blood [21]): 6.6 ngequiv/ml | Radiolabel recovery (Heart): 4.4 ngequiv/g | Radiolabel recovery [22]: 18.5 ngequiv/g | Radiolabel recovery (Liver [23]): 7.76 ngequiv/g | Radiolabel recovery (Pancreas [24]): 82 ngequiv/g | Radiolabel recovery (Zone of skin [25]): 23.9 ngequiv/g | Radiolabel recovery [26]: 40.8 ngequiv/g | Radiolabel recovery (Thymus): 53.3 ngequiv/g | Radiolabel recovery (Kidney): 173 ngequiv/g | Radiolabel recovery [27]: 2.5 ngequiv/g
